{"data": "Experimental data collected from several papers", "Si": "Sucrase-isomaltase, intestinal (Si, Rattus norvegicus, UniProt P23739)", "Abl2": "Abl2 (Mus musculus, UniProt Q4JIM5)", "note": "Each line is one published result; the experiments were not run side by side."}
{"SMILES": "O=C(c1ccc(Cl)cc1)N(Cc1ccccc1)C1CCCCC1", "target": "Glucocorticoid receptor (NR3C1, Homo sapiens, UniProt P04150)", "assay": "cell-free assay", "conditions": "10 µM", "measurement": "inhibition", "value": "28.5%"}
{"SMILES": "O=c1c(O[C@@H]2O[C@@H](CO)[C@H](O)[C@H]2O)c(-c2ccc(O)c(O)c2)oc2cc(O)cc(O)c12", "target": "Si", "assay": "enzyme activity, inhibitor", "conditions": "200 µg/mL", "measurement": "inhibition", "value": "58.3%"}
{"SMILES": "O=C(O)C(=O)Cc1ccccc1", "target": "D-dopachrome decarboxylase (Homo sapiens, UniProt P30046)", "assay": "enzyme activity, substrate", "measurement": "Km", "value": "2400 µM"}
{"SMILES": "O=c1c(O[C@@H]2O[C@H](CO)[C@@H](O)[C@H](O)[C@H]2O)c(-c2ccc(O)c(O)c2)oc2cc(O)cc(O)c12", "target": "Si", "assay": "enzyme activity, inhibitor", "conditions": "50 µg/mL", "measurement": "inhibition", "value": "30.8%"}
{"SMILES": "Cn1c2c(c3ccc(Cl)c(Cl)c31)C(C#N)C(C)(C)NC2=O (stereo not shown)", "target": "Rhodopsin kinase GRK1 (GRK1, Homo sapiens, UniProt Q15835)", "assay": "thermal stability, DSF", "conditions": "10 µM", "measurement": "ΔTm", "value": "2.7 °C"}
{"SMILES": "Nc1ncnc2occ(-c3ccc(NC(=O)Nc4cc(C(F)(F)F)ccc4F)cc3)c12", "target": "Serine/threonine-protein kinase RIO2 (RIOK2, Homo sapiens, UniProt Q9BVS4)", "assay": "cell-free assay, inhibitor", "conditions": "20 µM", "measurement": "remaining signal", "value": "8.5%"}
{"SMILES": "CNC(=O)c1cc(Oc2ccc(NC(=O)Nc3ccc(Cl)c(C(F)(F)F)c3)cc2)ccn1", "target": "Abl2", "assay": "enzyme activity, inhibitor", "conditions": "0.3 µM", "measurement": "inhibition", "value": "16%"}
{"SMILES": "Cc1ccc(C(=O)Nc2ccc(CN3CCN(C)CC3)c(C(F)(F)F)c2)cc1C#Cc1cnc2cccnn12", "target": "Hormonally up-regulated neu tumor-associated kinase (HUNK, Homo sapiens, UniProt P57058)", "assay": "enzyme activity, inhibitor", "conditions": "23.5 nM", "measurement": "remaining activity", "value": "94%"}
{"SMILES": "CCCc1c(-c2ccc(O)cc2)nn(-c2ccc(O)cc2)c1-c1ccc(O)cc1", "target": "Estrogen receptor (ESR1, Homo sapiens, UniProt P03372)", "assay": "reporter gene, agonist, luciferase", "system": "U2OS", "measurement": "Emax", "value": "120%"}
{"SMILES": "CCOCc1nc(O)c(-c2nnc(Cc3ccc(Cl)cn3)o2)c(O)c1-c1c(OC)cccc1OC", "target": "Apelin receptor (APLNR, Homo sapiens, UniProt P35414)", "assay": "binding, radioligand", "measurement": "kon", "value": "5.17e+06 M⁻¹ s⁻¹"}
{"SMILES": "O=C(Nc1cccc(-c2ccn[nH]2)c1)c1cccc2cn[nH]c12", "target": "pqsE (Pseudomonas aeruginosa, UniProt P20581)", "assay": "thermal stability, DSF", "conditions": "100 µM", "measurement": "ΔTm", "value": "3.4 °C"}
{"SMILES": "Oc1ccc(-c2nc(-c3ccncc3)c(-c3ccc(F)cc3)[nH]2)cc1", "target": "Bromodomain-containing protein 1, bromodomain (BRD1, Homo sapiens, UniProt O95696)", "assay": "thermal stability, DSF", "conditions": "10 µM", "measurement": "ΔTm", "value": "0.46 °C"}
{"SMILES": "O=C(c1ccc(F)cc1)N(Cc1ccccc1)C1CCCCC1", "target": "5-hydroxytryptamine receptor 1A (HTR1A, Homo sapiens, UniProt P08908)", "assay": "ligand displacement, radioligand", "conditions": "10 µM", "measurement": "inhibition", "value": "2%"}
{"SMILES": "Cc1ccc(NC(=O)c2ccc(C)c(C(F)(F)F)c2)cc1C#Cc1nn(C2CCC(O)CC2)c2ncnc(N)c12 (stereo not shown)", "target": "Abl2", "assay": "cell-free assay", "conditions": "10 µM", "measurement": "remaining signal", "value": "-1%"}
{"SMILES": "Cc1cnc(NC2CCOCC2)nc1-n1cnc(C(=O)NC(CN)c2cc(F)cc(Cl)c2)c1 (stereo not shown)", "target": "Abl2", "assay": "enzyme activity, inhibitor, radiometric", "conditions": "1 µM", "measurement": "remaining activity", "value": "102%"}
{"SMILES": "O=C1OC[C@H]2OC(=O)c3cc(O)c(O)c(O)c3-c3c(O)c(O)c(O)c4c3C(=O)O[C@H]([C@H]3OC(=O)c5c-4c(O)c(O)c(O)c5[C@H]3O)[C@@H]2OC(=O)c2cc(O)c(O)c(O)c2-c2c1cc(O)c(O)c2O", "target": "Si", "assay": "enzyme activity, inhibitor", "conditions": "200 µg/mL", "measurement": "inhibition", "value": "52.8%"}
